From ChEMBL document CHEMBL1821604, “Anticancer activity and cDNA microarray studies of a (RS)-1,2,3,5-tetrahydro-4,1-benzoxazepine-3-yl]-6-chloro-9H-purine, and an acyclic (RS)-O,N-acetalic 6-chloro-7H-purine” (Eur J Med Chem, 2011)

How the values were obtained:
Type in all cases: functional
HT-29 [1] = assay: Upregulation of C20orf40 gene expression in human HT-29 cells at IC50 after 48 hrs by cDNA microarray technique relative to control
MCF7 [2] = assay: Down regulation of ATP1B4 gene expression in human MCF7 cells at IC50 after 48 hrs by cDNA microarray technique relative to control
Outline: (§1)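 8 × 10⁶ cells exposed 48 h to compound at its IC50 concentration; total RNA isolated with trizol/chloroform and RNeasy columns including on-column DNase step; RNA quantified by OD 260/280; DMSO-treated cultures as control.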

HT-29 [3] = assay: Down regulation of ETV1 gene expression in human HT-29 cells at IC50 after 48 hrs by cDNA microarray technique relative to control
Outline: (§2)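 Cells (8 × 10⁶) were cultured in DMEM with 10% heat-inactivated FBS at 37 °C under 5% CO₂. They were exposed for 48 h to compound at its IC₅₀, with DMSO-treated parallel cultures as controls (final DMSO ≤0.1% v/v). Total RNA was isolated by trizol/chloroform phase separation, RNeasy column cleanup and on-column DNase, then quantified by OD260/OD280. Expression was profiled by cDNA microarray relative to control.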

MCF7 [4] = assay: Upregulation of ROS1 gene expression in human MCF7 cells at IC50 after 48 hrs by cDNA microarray technique relative to control
MCF7 [5] = assay: Down regulation of DKFZp727G131 gene expression in human MCF7 cells at IC50 after 48 hrs by cDNA microarray technique relative to control; outline: as §1
HT-29 [6] = assay: Down regulation of PGLYRP4 gene expression in human HT-29 cells at IC50 after 48 hrs by cDNA microarray technique relative to control
MCF7 [7] = assay: Down regulation of P53AIP1 gene expression in human MCF7 cells at IC50 after 48 hrs by cDNA microarray technique relative to control
MCF7 [8] = assay: Down regulation of FLJ35954 gene expression in human MCF7 cells at IC50 after 48 hrs by cDNA microarray technique relative to control; outline: as §2
MCF7 [9] = assay: Down regulation of DOK5 gene expression in human MCF7 cells at IC50 after 48 hrs by cDNA microarray technique relative to control; outline: as §2
MCF7 [10] = assay: Upregulation of SMARCA1 gene expression in human MCF7 cells at IC50 after 48 hrs by cDNA microarray technique relative to control
HT-29 [11] = assay: Down regulation of DNAJC5B gene expression in human HT-29 cells at IC50 after 48 hrs by cDNA microarray technique relative to control; outline: as §2
HT-29 [12] = assay: Down regulation of NFATC1 gene expression in human HT-29 cells at IC50 after 48 hrs by cDNA microarray technique relative to control
MCF7 [13] = assay: Upregulation of ABCD2 gene expression in human MCF7 cells at IC50 after 48 hrs by cDNA microarray technique relative to control
HT-29 [14] = assay: Down regulation of SCD4 gene expression in human HT-29 cells at IC50 after 48 hrs by cDNA microarray technique relative to control
HT-29 [15] = assay: Upregulation of Beta4GalNAc-T4 gene expression in human HT-29 cells at IC50 after 48 hrs by cDNA microarray technique relative to control
HT-29 [16] = assay: Upregulation of HOXB8 gene expression in human HT-29 cells at IC50 after 48 hrs by cDNA microarray technique relative to control
MCF7 [17] = assay: Upregulation of CR595826 gene expression in human MCF7 cells at IC50 after 48 hrs by cDNA microarray technique relative to control
HT-29 [18] = assay: Down regulation of GNRHR2 gene expression in human HT-29 cells at IC50 after 48 hrs by cDNA microarray technique relative to control; outline: as §2
MCF7 [19] = assay: Down regulation of PGLYRP4 gene expression in human MCF7 cells at IC50 after 48 hrs by cDNA microarray technique relative to control
MCF7 [20] = assay: Down regulation of ZNF354A gene expression in human MCF7 cells at IC50 after 48 hrs by cDNA microarray technique relative to control
HT-29 [21] = assay: Down regulation of ARL10B gene expression in human HT-29 cells at IC50 after 48 hrs by cDNA microarray technique relative to control; outline: as §1
MCF7 [22] = assay: Down regulation of BIVM gene expression in human MCF7 cells at IC50 after 48 hrs by cDNA microarray technique relative to control; outline: as §1
HT-29 [23] = assay: Down regulation of SLC22A1 gene expression in human HT-29 cells at IC50 after 48 hrs by cDNA microarray technique relative to control
HT-29 [24] = assay: Down regulation of ARPC4 gene expression in human HT-29 cells at IC50 after 48 hrs by cDNA microarray technique relative to control; outline: as §1
MCF7 [25] = assay: Down regulation of CNIH3 gene expression in human MCF7 cells at IC50 after 48 hrs by cDNA microarray technique relative to control; outline: as §1
HT-29 [26] = assay: Down regulation of TMED9 gene expression in human HT-29 cells at IC50 after 48 hrs by cDNA microarray technique relative to control
HT-29 [27] = assay: Down regulation of PRKCABP gene expression in human HT-29 cells at IC50 after 48 hrs by cDNA microarray technique relative to control
MCF7 [28] = assay: Upregulation of ERN1 gene expression in human MCF7 cells at IC50 after 48 hrs by cDNA microarray technique relative to control
MCF7 [29] = assay: Down regulation of OR8A1 gene expression in human MCF7 cells at IC50 after 48 hrs by cDNA microarray technique relative to control
MCF7 [30] = assay: Upregulation of OXSR1 gene expression in human MCF7 cells at IC50 after 48 hrs by cDNA microarray technique relative to control
HT-29 [31] = assay: Down regulation of RXRB gene expression in human HT-29 cells at IC50 after 48 hrs by cDNA microarray technique relative to control
HT-29 [32] = assay: Down regulation of ANP32D gene expression in human HT-29 cells at IC50 after 48 hrs by cDNA microarray technique relative to control; outline: as §1
HT-29 [33] = assay: Down regulation of FUS gene expression in human HT-29 cells at IC50 after 48 hrs by cDNA microarray technique relative to control; outline: as §2
MCF7 [34] = assay: Down regulation of TSGA10 gene expression in human MCF7 cells at IC50 after 48 hrs by cDNA microarray technique relative to control
MCF7 [35] = assay: Upregulation of X77737 gene expression in human MCF7 cells at IC50 after 48 hrs by cDNA microarray technique relative to control
HT-29 [36] = assay: Down regulation of PRP19 gene expression in human HT-29 cells at IC50 after 48 hrs by cDNA microarray technique relative to control
MCF7 [37] = assay: Down regulation of P2RY13 gene expression in human MCF7 cells at IC50 after 48 hrs by cDNA microarray technique relative to control
HT-29 [38] = assay: Upregulation of PLOD2 gene expression in human HT-29 cells at IC50 after 48 hrs by cDNA microarray technique relative to control

## COC(CN(c1ccccc1CO)S(=O)(=O)c1ccccc1[N+](=O)[O-])n1cnc2ncnc(Cl)c21 (racemic)
HT-29 [1]
  fold change (FC): 2.56
MCF7 [2]
  fold change (FC): -2.07
HT-29 [3]
  fold change (FC): -2.63
MCF7 [4]
  fold change (FC): 2.59
MCF7 [5]
  fold change (FC): -2.03
HT-29 [6]
  fold change (FC): -2.02
MCF7 [7]
  fold change (FC): -2.4
MCF7 [8]
  fold change (FC): -2.06
MCF7 [9]
  fold change (FC): -2.11
MCF7 [10]
  fold change (FC): 2.91
HT-29 [11]
  fold change (FC): -2.49
HT-29 [12]
  fold change (FC): -2.78
MCF7 [13]
  fold change (FC): 2.25
HT-29 [14]
  fold change (FC): -2.25
HT-29 [15]
  fold change (FC): 3.08
HT-29 [16]
  fold change (FC): 2.11
MCF7 [17]
  fold change (FC): 2.04
HT-29 [18]
  fold change (FC): -2.03
MCF7 [19]
  fold change (FC): -2.45

## O=C(OCC1c2ccccc2-c2ccccc21)N1CC(n2cnc3c(Cl)ncnc32)OCc2ccccc21 (racemic)
MCF7 [20]
  fold change (FC): -2.05
HT-29 [21]
  fold change (FC): -2.27
MCF7 [22]
  fold change (FC): -2.05
HT-29 [23]
  fold change (FC): -2.27
HT-29 [24]
  fold change (FC): -2.07
MCF7 [25]
  fold change (FC): -3.32
HT-29 [26]
  fold change (FC): -3.95
HT-29 [27]
  fold change (FC): -2.13
MCF7 [28]
  fold change (FC): 2.81
MCF7 [29]
  fold change (FC): -3.03
MCF7 [30]
  fold change (FC): 2.21
HT-29 [31]
  fold change (FC): -2.1
HT-29 [32]
  fold change (FC): -2.8
HT-29 [33]
  fold change (FC): -2.99
MCF7 [34]
  fold change (FC): -3.3
MCF7 [35]
  fold change (FC): 3.11
HT-29 [36]
  fold change (FC): -3.33
MCF7 [37]
  fold change (FC): -3.05
HT-29 [38]
  fold change (FC): 2.76
